# MT1-MMP act inh: blocks activation of human MT1-MMP; P50281; 0.061% of 360,000 active; AID 651647; GFP/RFP ratio change, % at 20 µM; HT1080 RFP-PRO-GFP cells, GFP/RFP ratio fluorescence, overnight; percent of plate control window, DMSO zero;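 active = GFP/RFP ratio change of at least 30% with cell ATP level not reduced by more than half and red fluorescence within 50% of control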
#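 Test system: HT1080 RFP-PRO-GFP cells; Benchmarks: DMSO and RFP-L50D-GFP cell wells; Timing: cells overnight before dosing, compound overnight, 37 °C, 5% CO2; Compound: one 20 µM compound dose with 1% DMSO; Read-out: GFP/RFP fluorescence ratio.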
# PREPL inh: inhibits the human prolyl oligopeptidase-like enzyme; Q4J6C6; recombinant PREPL, fluorescence polarization activity-based probe; inhibition, % at 5.96 µM; 0.68% of 320,000 active; in the data active = inhibition above about 43%;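 note: 0% = enzyme with DMSO and 100% = wells lacking enzyme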
# iPSC survival up: enhancers of human iPSC single-cell survival; hiPSC single-cell survival, ATPlite luminescence; 100% = ROCK inhibitor wells, 0% = DMSO; survival enhancement, % at 20 µM; 0.044% of 360,000 active; AID 602274; in the data active = survival enhancement above about 18%;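 note: cells exposed to compounds for 16 hours before the ATP read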
# SKN-1 inh: blocks SKN-1 activity in C. elegans; C. elegans VP596 Pgst-4::GFP/RFP ratio, acrylamide-induced, 24 h; inhibition, % at 21.8 µM; 0.49% of 360,000 active; AID 624304;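 active = interference check ratio from 0.5 to 1.5 plus GFP to RFP signal ratio inhibition reaching or exceeding a fixed threshold, cut at about 30% in these data, passing the limit was not always enough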
# Tb MetRS inh: blocks T. brucei methionyl-tRNA synthetase activity | purified T. brucei MetRS, ATP depletion, Kinase-Glo luminescence | inhibition, % at 11.9 µM | 0.4% of 360,000 active;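 active = inhibition above a per-plate cutoff of the control wells' mean inhibition plus 3 SD, cut at about 5.5% in these data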;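 note: 0% = DMSO wells median and 100% = median of wells with control inhibitor compound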
#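 Dosing: 11.9 µM single point; system: parasite MetRS enzyme; technique: luminescence of leftover ATP; times: 15 min enzyme-compound preincubation, 2 h reaction, 10 min detection, 25 °C; replicates: each compound tested once; read-out basis: percent inhibition relative to median high and low control wells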
# eLon inh: inhibitors of E. coli Lon protease | 0.42% of 360,000 active | P0A9M0 | inhibition, % at 7.94 µM | AID 602123 | purified E. coli Lon protease, fluorescence polarization; in the data active = inhibition above about 13%, passing the limit was not always enough;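 note: 0% = enzyme with probe and DMSO and 100% = no enzyme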
# Target sequence (P0A9M0 whole entry, looked up): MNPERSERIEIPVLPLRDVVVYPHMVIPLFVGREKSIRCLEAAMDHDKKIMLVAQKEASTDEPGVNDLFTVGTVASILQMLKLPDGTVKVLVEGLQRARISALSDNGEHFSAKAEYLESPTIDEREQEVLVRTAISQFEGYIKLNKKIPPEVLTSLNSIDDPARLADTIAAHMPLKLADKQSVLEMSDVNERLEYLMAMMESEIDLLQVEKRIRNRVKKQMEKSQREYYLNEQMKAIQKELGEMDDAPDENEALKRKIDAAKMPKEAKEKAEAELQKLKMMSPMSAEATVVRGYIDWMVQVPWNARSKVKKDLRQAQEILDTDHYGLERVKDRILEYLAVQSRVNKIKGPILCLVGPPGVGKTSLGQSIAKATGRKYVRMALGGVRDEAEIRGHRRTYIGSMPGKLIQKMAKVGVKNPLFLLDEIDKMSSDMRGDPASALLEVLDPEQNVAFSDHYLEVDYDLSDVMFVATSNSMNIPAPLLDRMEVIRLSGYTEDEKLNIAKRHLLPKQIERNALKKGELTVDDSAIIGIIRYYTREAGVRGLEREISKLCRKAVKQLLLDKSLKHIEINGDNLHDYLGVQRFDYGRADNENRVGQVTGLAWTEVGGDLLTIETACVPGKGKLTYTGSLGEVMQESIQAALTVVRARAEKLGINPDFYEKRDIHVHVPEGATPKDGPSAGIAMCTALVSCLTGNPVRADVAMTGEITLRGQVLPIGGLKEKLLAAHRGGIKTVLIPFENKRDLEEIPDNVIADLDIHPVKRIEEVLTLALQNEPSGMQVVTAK
# Starred values were filed as active, the others as inactive; i = inactive; . = no result given; + = active, no number. Shown are actives, neighbours in structure and some others; about 1.8% of the full set was active somewhere.
SMILES,MT1-MMP act inh,PREPL inh,iPSC survival up,SKN-1 inh,Tb MetRS inh,eLon inh
CCCN1C(=O)/C(=C/c2ccc(N3CCOCC3)cc2)NC1=S,-9.2,10.4,-0.5,21.8,0.0,-223.8
O=C(/C=C/c1ccccc1Cl)N(Cc1ccc(Cl)cc1)C1CCS(=O)(=O)C1 (centres undefined),-3.1,-42.1,-1.3,17.7,-0.3,4.0
COc1ccc(CC(=O)NCc2ccc3c(c2)cc(C)n3C)cc1,.,21.6,-2.3,49.6*,-1.4,5.3
CCOC(=O)c1ccc(Cn2c(-c3ccccc3)nnc2-c2ccccc2)o1,-4.6,9.6,4.7,-4.6,-0.5,-5.8
COc1cc2c(cc1O)CC[n+]1cc3c(OC)c(OC)ccc3cc1-2,-0.3,25.6,-5.5,7.8,-0.3,1.3
C(=C1c2ccccc2-c2ccccc21)c1ccncc1,0.8,.,1.5,40.1*,-0.3,-6.2
Cc1cccnc1Nc1nc(-c2ccc(F)cc2)cs1,1.3,20.0,0.0,42.4*,-2.1,2.0
O=C(Nc1ccccc1O)c1cccc(S(=O)(=O)Nc2ccccc2O)c1,5.9,12.5,0.5,13.7,6.3*,4.5
Oc1ccc(NCc2ccccc2OCc2ccccc2F)cc1,22.5,29.6,-3.3,16.8,-0.7,1.9
CCOc1ccccc1CNc1ccc(O)cc1,17.5,.,-1.7,42.1*,0.6,4.7
COc1ccc(NC(=S)NCc2ccc3c(c2)cc(C)n3C)cc1,13.1,10.2,0.3,21.3,-1.0,12.1
Cc1nc2c(C(=O)NCc3ccco3)cnn2c(C)c1Cc1ccc(F)cc1Cl,-6.8,-7.1,0.1,13.7,-0.3,0.0
CCOC(=O)C(CSCC(=O)c1ccc(Cl)cc1Cl)NC(=O)OC(C)(C)C (centres undefined),4.1,35.4,-3.6,36.1*,-0.8,-3.1
Cc1ccc(C)c(S(=O)(=O)c2c(N)n(/N=C/c3ccco3)c3nc4ccccc4nc23)c1,-5.6,-5.1,0.6,14.3,-0.7,-31.8
CC(C)C[C@@H](CNCC(=O)[C@H](Cc1c[nH]c2ccccc12)NC(=O)c1[nH]cnc1C(=O)N[C@H](CN)CC(C)C)NC(=O)c1nc[nH]c1C(=O)N[C@@H](CC(=O)O)C(=O)O,0.4,.,-1.0,1.9,6.8*,0.7
O=Cc1c(-[n+]2ccccc2)nc([O-])n1-c1ccccc1,1.0,12.7,-1.0,8.1,-0.5,-4.6
Fc1ccccc1-c1csc(-c2cccnc2)n1,.,-10.2,0.1,25.4,-1.0,-9.9
Cc1c(C)n(C)c2ccc(C(=O)NCCN3CCOCC3)cc12,2.3,-35.3,-0.4,49.9*,0.2,9.3
O=C(Oc1ccccc1)N1CCN(c2ccc(F)cc2)CC1,4.3,3.3,-0.6,42.5*,-0.6,3.5
CCN1/C(=C/c2ccc3ccccc3[n+]2CCCS(=O)(=O)[O-])C=Cc2cc(C)ccc21,57.6,.,-0.2,39.2*,-1.9,-3.8
CCOc1cc2c(c3c1C(c1ccccc1)N(S(=O)(=O)c1ccc(C)cc1)C3)C(=O)C=CC2=O (centres undefined),4.8,.,-1.4,-2.1,-0.2,-3.5
O=C(N/N=C/c1ccc(Cl)cc1Cl)c1cccc(F)c1,3.8,-2.8,4.4,17.2,-0.1,-8.1
CSc1nc(-c2ccco2)nn1C(=O)c1ccccc1,0.4,6.2,2.2,20.7,-0.5,-5.0
CCOC(=O)C1(C)CCN1C(=O)c1cc(-c2ccc(Cl)cc2)oc1C (centres undefined),-0.3,.,-0.4,7.0,-0.3,1.7
COc1ccccc1N1CCN(C(=O)CNC(=O)Cn2cnc3sc(C)c(C)c3c2=O)CC1,-1.7,6.4,0.4,-16.4,-0.5,-12.1
Cc1ccc(S(=O)(=O)CNC(=S)c2cccc(C)c2)cc1,0.7,6.7,2.3,11.3,-0.6,7.3
Nc1nc(-c2ccc(-c3ccccc3)cc2)cs1,-3.3,20.9,-1.7,66.2*,-0.2,8.1
N#C/C(=C\c1ccc(F)cc1)c1nc(-c2ccco2)cs1,2.6,3.3,0.5,60.2*,-0.2,-48.1
Cc1cc(C(=O)CSc2nnc(-c3cccs3)n2Cc2ccccc2)c(C)n1C,-5.4,11.8,0.3,35.8*,0.4,-4.4
COc1ccccc1C(=O)Nc1ccc(Br)cc1C,-8.1,-4.3,0.5,54.0*,0.0,-4.7

# Screens deposited in PubChem BioAssay by several laboratories.
